Data reported in ChEMBL document CHEMBL5058577, “EUbOPEN Chemogenomics Library 2 (Multiplex)” (2022).

System: U2OS
Assay: Multiplex assay against U2OS
Type: toxicity, cell-based
Settings: human
Method in brief: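 Live cells were stained at seeding with Hoechst33342, BioTracker Green Microtubule Cytoskeleton Dye, MitoTracker Red and Annexin V Alexa Fluor 680. Following compound addition, they were imaged on a CQ1 microscope at 37°C and 5% CO2 and gated by CellPathfinder machine learning into Hoechst high-intensity objects or normal cells, with normal cells split into healthy, pyknosed or fragmented nuclei and pyknosed cells into mitotic or apoptotic. Tubulin, mitochondrial-mass and membrane-permeability phenotypes are per cents of healthy-nucleus cells.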

[1] = 12 h, 1 µM, compound concentration 1 uM, replicate 1
[2] = 12 h, 1 µM, compound concentration 1 uM, replicate 2
[3] = 12 h, 10 µM, compound concentration 10 uM, replicate 1
[4] = 12 h, 10 µM, compound concentration 10 uM, replicate 2
[5] = 24 h, 1 µM, compound concentration 1 uM, replicate 1
[6] = 24 h, 1 µM, compound concentration 1 uM, replicate 2
[7] = 24 h, 10 µM, compound concentration 10 uM, replicate 1
[8] = 24 h, 10 µM, compound concentration 10 uM, replicate 2
[9] = 48 h, 1 µM, compound concentration 1 uM, replicate 1
[10] = 48 h, 1 µM, compound concentration 1 uM, replicate 2
[11] = 48 h, 10 µM, compound concentration 10 uM, replicate 1
[12] = 48 h, 10 µM, compound concentration 10 uM, replicate 2

Structure (SMILES): COc1cc(C(=O)N2CC[C@@H](O)[C@@H](N)C2)cc2nc(-c3cc4ccccc4n3CC3CC3)n(C)c12.Cl
- Population Apoptotic (%) [1]: 50%
- Population Fragmented Nuclei (%) [1]: 32%
- Population Healthy Nuclei (%) [1]: 53%
- Population Hoechst High Intensity Objects (%) [1]: 4%
- Population Membrane Permeable-Phenotype (%) [1]: 38%
- Population Mitochondria Different-Phenotype (%) [1]: 16%
- Population Mitotic Cells (%) [1]: 50%
- Population Normal (%) [1]: 95%
- Population Pyknosed Nuclei (%) [1]: 14%
- Population Tubulin-Different-Phenotype (%) [1]: 29%
- Total Cell Count [1]: 223
- Population Apoptotic (%) [2]: 75%
- Population Fragmented Nuclei (%) [2]: 15%
- Population Healthy Nuclei (%) [2]: 75%
- Population Hoechst High Intensity Objects (%) [2]: 1%
- Population Membrane Permeable-Phenotype (%) [2]: 20%
- Population Mitochondria Different-Phenotype (%) [2]: 18%
- Population Mitotic Cells (%) [2]: 25%
- Population Normal (%) [2]: 98%
- Population Pyknosed Nuclei (%) [2]: 8%
- Population Tubulin-Different-Phenotype (%) [2]: 15%
- Total Cell Count [2]: 92
- Population Apoptotic (%) [3]: 68%
- Population Fragmented Nuclei (%) [3]: 23%
- Population Healthy Nuclei (%) [3]: 38%
- Population Hoechst High Intensity Objects (%) [3]: 6%
- Population Membrane Permeable-Phenotype (%) [3]: 75%
- Population Mitochondria Different-Phenotype (%) [3]: 88%
- Population Mitotic Cells (%) [3]: 31%
- Population Normal (%) [3]: 93%
- Population Pyknosed Nuclei (%) [3]: 37%
- Population Tubulin-Different-Phenotype (%) [3]: 96%
- Total Cell Count [3]: 208
- Population Apoptotic (%) [4]: 56%
- Population Fragmented Nuclei (%) [4]: 16%
- Population Healthy Nuclei (%) [4]: 61%
- Population Hoechst High Intensity Objects (%) [4]: 5%
- Population Membrane Permeable-Phenotype (%) [4]: 79%
- Population Mitochondria Different-Phenotype (%) [4]: 91%
- Population Mitotic Cells (%) [4]: 44%
- Population Normal (%) [4]: 94%
- Population Pyknosed Nuclei (%) [4]: 22%
- Population Tubulin-Different-Phenotype (%) [4]: 94%
- Total Cell Count [4]: 120
- Population Apoptotic (%) [5]: 78%
- Population Fragmented Nuclei (%) [5]: 28%
- Population Healthy Nuclei (%) [5]: 54%
- Population Hoechst High Intensity Objects (%) [5]: 3%
- Population Membrane Permeable-Phenotype (%) [5]: 19%
- Population Mitochondria Different-Phenotype (%) [5]: 14%
- Population Mitotic Cells (%) [5]: 21%
- Population Normal (%) [5]: 96%
- Population Pyknosed Nuclei (%) [5]: 17%
- Population Tubulin-Different-Phenotype (%) [5]: 12%
- Total Cell Count [5]: 243
- Population Apoptotic (%) [6]: 75%
- Population Fragmented Nuclei (%) [6]: 18%
- Population Healthy Nuclei (%) [6]: 69%
- Population Hoechst High Intensity Objects (%) [6]: 2%
- Population Membrane Permeable-Phenotype (%) [6]: 17%
- Population Mitochondria Different-Phenotype (%) [6]: 18%
- Population Mitotic Cells (%) [6]: 25%
- Population Normal (%) [6]: 97%
- Population Pyknosed Nuclei (%) [6]: 11%
- Population Tubulin-Different-Phenotype (%) [6]: 17%
- Total Cell Count [6]: 109
- Population Apoptotic (%) [7]: 84%
- Population Fragmented Nuclei (%) [7]: 25%
- Population Healthy Nuclei (%) [7]: 35%
- Population Hoechst High Intensity Objects (%) [7]: 4%
- Population Membrane Permeable-Phenotype (%) [7]: 57%
- Population Mitochondria Different-Phenotype (%) [7]: 88%
- Population Mitotic Cells (%) [7]: 15%
- Population Normal (%) [7]: 95%
- Population Pyknosed Nuclei (%) [7]: 38%
- Population Tubulin-Different-Phenotype (%) [7]: 78%
- Total Cell Count [7]: 222
- Population Apoptotic (%) [8]: 71%
- Population Fragmented Nuclei (%) [8]: 26%
- Population Healthy Nuclei (%) [8]: 48%
- Population Membrane Permeable-Phenotype (%) [8]: 50%
- Population Mitochondria Different-Phenotype (%) [8]: 85%
- Population Mitotic Cells (%) [8]: 28%
- Population Pyknosed Nuclei (%) [8]: 25%
- Population Tubulin-Different-Phenotype (%) [8]: 90%
- Total Cell Count [8]: 133
- Population Apoptotic (%) [9]: 82%
- Population Fragmented Nuclei (%) [9]: 23%
- Population Healthy Nuclei (%) [9]: 61%
- Population Hoechst High Intensity Objects (%) [9]: 2%
- Population Membrane Permeable-Phenotype (%) [9]: 9%
- Population Mitochondria Different-Phenotype (%) [9]: 5%
- Population Mitotic Cells (%) [9]: 17%
- Population Normal (%) [9]: 97%
- Population Pyknosed Nuclei (%) [9]: 15%
- Population Tubulin-Different-Phenotype (%) [9]: 5%
- Total Cell Count [9]: 304
- Population Apoptotic (%) [10]: 76%
- Population Membrane Permeable-Phenotype (%) [10]: 17%
- Population Mitochondria Different-Phenotype (%) [10]: 11%
- Population Mitotic Cells (%) [10]: 23%
- Population Pyknosed Nuclei (%) [10]: 14%
- Population Tubulin-Different-Phenotype (%) [10]: 12%
- Total Cell Count [10]: 149
- Population Apoptotic (%) [11]: 88%
- Population Fragmented Nuclei (%) [11]: 29%
- Population Healthy Nuclei (%) [11]: 35%
- Population Hoechst High Intensity Objects (%) [11]: 12%
- Population Membrane Permeable-Phenotype (%) [11]: 47%
- Population Mitochondria Different-Phenotype (%) [11]: 65%
- Population Mitotic Cells (%) [11]: 11%
- Population Normal (%) [11]: 87%
- Population Pyknosed Nuclei (%) [11]: 35%
- Population Tubulin-Different-Phenotype (%) [11]: 62%
- Total Cell Count [11]: 232
- Population Apoptotic (%) [12]: 92%
- Population Fragmented Nuclei (%) [12]: 30%
- Population Hoechst High Intensity Objects (%) [12]: 6%
- Population Mitochondria Different-Phenotype (%) [12]: 84%
- Population Mitotic Cells (%) [12]: 7%
- Population Normal (%) [12]: 93%
- Population Pyknosed Nuclei (%) [12]: 34%
- Population Tubulin-Different-Phenotype (%) [12]: 75%
- Total Cell Count [12]: 131
